Data reported in ChEMBL document CHEMBL5316271, “Microtubule-Stabilizing 1,2,4-Triazolo[1,5-a]pyrimidines as Candidate Therapeutics for Neurodegenerative Disease: Matched Molecular Pair Analyses and Computational Studies Reveal New Structure-Activity Insights” (J Med Chem, 2023).
Active and inactive are the calls of the source. No cut-off for these calls is given here.

How the values were obtained:
[1] = tested on: Primary cortical neuron; assay: Induction of microtubule stabilization in mouse Primary cortical neuron cells assessed as prevention of okadaic acid induced microtubule collapse by measuring cellular acetylated alpha-tubulin level at 10 uM incubated for 8 hrs by ELISA; type: cell-based
In short: (§1)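 Embryonic dissociated cortical neurons (mouse or rat) plated 3 × 10^5/well on poly-D-lysine, grown 10 days, then treated 8 h with 15 nM okadaic acid plus compound or vehicle (0.25% DMSO). Homogenate AcTub measured by ELISA; one-way ANOVA versus vehicle without okadaic acid.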

[2] = biological target: T1, Tubulin (Homo sapiens) (UniProt P68371+Q9H4B7+P0DPH7+P68366+Q13509+Q71U36+P04350+Q3ZCM7+P07437+P68363+Q9BQE3+Q6PEY2+Q13885+Q9BVA1+Q9BUF5); assay: Induction of microtubule stabilization in human HEK293-A cells assessed as fold change as increase in cellular acetylated alpha-tubulin level at 1 uM incubated for 4 hrs by ELISA relative to control; type: cell-based
In short: (§2)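 QBI293 cells (2 × 10^5/well) plated overnight, then fresh medium with compound (from 4–20 mM DMSO stocks) or vehicle (0.25–0.3% DMSO) for 4 h. Whole-cell extracts normalized by BCA protein; AcTub and total α-tubulin quantified by ELISA, as fold-change versus DMSO cells; one-way ANOVA.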

[3] = biological target: T1, Tubulin (Homo sapiens); assay: Induction of microtubule stabilization in human HEK293-A cells assessed as fold change as increase in cellular acetylated alpha-tubulin level at 10 uM incubated for 4 hrs by ELISA relative to control; type: cell-based; in short: as §2
[4] = biological target: T1, Tubulin (Homo sapiens); assay: Induction of microtubule stabilization in human HEK293-A cells assessed as fold change in total alpha-tubulin level reduction at 1 uM incubated for 4 hrs by ELISA relative to control; type: cell-based; in short: as §2
[5] = biological target: T1, Tubulin (Homo sapiens); assay: Induction of microtubule stabilization in human HEK293-A cells assessed as fold change in total alpha-tubulin level reduction at 10 uM incubated for 4 hrs by ELISA relative to control; type: cell-based; in short: as §2
[6] = biological target: T1, Tubulin (Homo sapiens); assay: Induction of microtubule stabilization in human HEK293-A cells assessed as fold change in cellular acetylated alpha-tubulin level at 1 uM incubated for 4 hrs by ELISA relative to cevipabulin; type: cell-based
In short: (§3)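 QBI293 cells (2 × 10^5/well) treated 4 h with compound or DMSO vehicle; AcTub in whole-cell extracts measured by ELISA with BCA protein normalization. Fold-change in AcTub relative to DMSO then expressed against change produced by positive-control reference compound at 100 nM run alongside, to correct day-to-day responsiveness.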

[7] = biological target: T1, Tubulin (Homo sapiens); assay: Induction of microtubule stabilization in human HEK293-A cells assessed as fold change in cellular acetylated alpha-tubulin level at 10 uM incubated for 4 hrs by ELISA relative to cevipabulin; type: cell-based; in short: as §3
[8] = tested on: Primary cortical neuron; assay: Induction of microtubule stabilization in rat Primary cortical neuron cells assessed as prevention of okadaic acid induced microtubule collapse by measuring cellular acetylated alpha-tubulin level at 1 uM incubated for 8 hrs by ELISA; type: cell-based; in short: as §1
[9] = tested on: Mus musculus; assay: Binding affinity to microtubule in CD-1 mouse brain assessed as increase in de-tyrosinated alpha-tubulin level at 1 mg/kg, ip qd for 2 days […]; type: organism-based; conditions: time 2.0 day
In short: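 CD-1 mice (n = 4 per group) got two i.p. doses 1 mg/kg, about 24 h apart, from DMSO stock diluted into 30% Kolliphor EL in PBS pH 7.4; vehicle controls. Cortex and hippocampus taken 4 h after second dose, homogenized in RIPA with protease inhibitors, PMSF, 3 μM trichostatin A; equal protein western blot for Glu-tubulin, α-tubulin, GAPDH; infrared imaging; GluTub/α-Tub ratio versus vehicle.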

C[C@@H](Nc1c(-c2c(F)cc(OCCCO)cc2F)c(Cl)nc2ncnn12)C(C)(C)C
Activity [1]: inactive

CO[C@H]1C[C@H]2CC[C@@H](C1)N2c1c(-c2ccc(F)cc2F)c(Cl)nc2ncnn12
fold change (FC) [2]: 3.65
fold change (FC) [3]: 7.43
fold change (FC) [4]: 1.12
fold change (FC) [5]: 1.38
fold change (FC) [6]: 0.54
fold change (FC) [7]: 1.11

CC(C)[C@@H](C)Nc1c(-c2c(F)cc(C#CCCO)cc2F)c(Cl)nc2ncnn12
Activity [1]: Active

C[C@@H](Nc1c(-c2c(F)cc(C#CCCCO)cc2F)c(Cl)nc2ncnn12)C(C)(C)C
Activity [1]: Active

CC(C)[C@@H](Nc1c(-c2c(F)cc(F)cc2F)c(Cl)nc2ncnn12)C(F)(F)F
Activity [8]: inactive

C[C@@H](Nc1c(-c2c(F)cc(C#N)cc2F)c(Cl)nc2ncnn12)C(C)(C)C
Activity [9]: Active

CC(C)[C@@H](C)Nc1c(-c2c(F)cc(C#CCCCO)cc2F)c(Cl)nc2ncnn12
Activity [1]: Active

CC(C)[C@@H](C)Nc1c(-c2c(F)cc(F)cc2F)c(Cl)nc2ncnn12
Activity [8]: Active
Activity [1]: Active

C[C@@H](Nc1c(-c2c(F)cc(F)cc2F)c(Cl)nc2ncnn12)C1(C)N=N1
fold change (FC) [7]: 0.33

C[C@@H](Nc1c(-c2c(F)cc(F)cc2F)c(Cl)nc2ncnn12)C1CC1
fold change (FC) [4]: 1.11

CC(C)[C@H](Nc1c(-c2c(F)cc(F)cc2F)c(Cl)nc2ncnn12)C(F)(F)F
Activity [8]: inactive

C[C@@H](Nc1c(-c2c(F)cc(OCCCN(C)C)cc2F)c(Cl)nc2ncnn12)C(C)(C)C
Activity [1]: Active

C[C@@H](Nc1c(-c2c(F)cc(C#CCCN(C)C)cc2F)c(Cl)nc2ncnn12)C(C)(C)C
Activity [1]: Active
Activity [9]: Active

C[C@@H](Nc1c(-c2c(F)cc(C#CCCO)cc2F)c(Cl)nc2ncnn12)C(C)(C)C
Activity [1]: Active
Activity [9]: Active
